The source of these data is ChEMBL document CHEMBL3525897, “Metabolism and quantification of [(18)F]DPA-714, a new TSPO positron emission tomography radioligand” (Drug Metab Dispos, 2013).

A short description of series [1]: Retention time of the compound by LC-MS analysis. Type of series: physicochemical. The method, boiled down:
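Separation of DPA-714 and its metabolites by LC-MS on reverse-phase Atlantis C18 column (2.1x150 mm) with electrospray ionization.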

For series [2], the system named is Liver microsome. As to the kind of experiment: Drug level in Sprague-Dawley rat liver microsomes treated with DPA-714 after 15 to 60 mins by LC-MS/MS analysis. (Liver microsomes are vesicles of endoplasmic reticulum, rich in cytochrome P450 enzymes.)
Series [3] is described as follows: Retention time in baboon plasma treated with [18F]DPA-714 by radio-HPLC analysis. Type of series: ADME, cell-free. The following applies: papio anubis. Put shortly: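 Isoflurane-anaesthetized baboons, 6 PET experiments. Arterial femoral plasma sampled 0-120 min and centrifuged at 4°C, then deproteinated with acetonitrile; pellet radioactivity counted and treated as metabolite. Supernatant run on radio-HPLC (C18 preparative, 0.1% TFA water/acetonitrile 20-80% over 10 min, 5 mL/min). Counts decay-corrected to injection. Parent fraction as % total; data fitted to two exponentials; mean ± sd.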

In series [4] the test system is Liver microsome. Put plainly: Drug metabolism in Sprague-Dawley rat liver microsomes assessed as N-ethyl-2-(2-(4-(2-fluoroethoxy)phenyl)-5,7-dimethylpyrazolo[1,5-a]pyrimidin-3-yl)acetamide level after 15 to 60 mins by LC-MS/MS analysis. Type of series: ADME. The method, boiled down: (§1)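 Liver microsomes (rat, baboon, or pooled human from 10 donors), 1 mg protein/mL, with DPA-714 100 µM in 0.1 M potassium phosphate, pH 7.4. Preincubated 2 min at 37°C, then started with NADPH-generating system. Run 15, 30 and 60 min; rates from 30 min. Stopped with acetonitrile, filtered, analysed by LC-MS-MS. Rates in nmol/mg/min; mean ± sd of 5 duplicate experiments.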

Series [5] concerns Liver microsome. As to the kind of experiment: Drug metabolism in Sprague-Dawley rat liver microsomes assessed as N,N-diethyl-2-(2-(4-(2-fluoroethoxy)phenyl)-6-hydroxy-5,7-dimethylpyrazolo[1,5-a]pyrimidin-3-yl)acetamide level after 15 to 60 mins by LC-MS/MS analysis. The series is classed as ADME. The method, boiled down: as §1
The nature of series [6]: Drug metabolism in baboon liver microsomes assessed as N,N-diethyl-2-(2-(4-hydroxyphenyl)-5,7-dimethylpyrazolo[1,5-a]pyrimidin-3-yl)acetamide level after 15 to 60 mins by LC-MS/MS analysis. The series is classed as ADME. The following applies: papio anubis. Put shortly:
as §1

For series [7], the system named is Liver microsome. As to the kind of experiment: Drug metabolism in Sprague-Dawley rat liver microsomes assessed as N-ethyl-2-(2-(4-(2-fluoroethoxy)phenyl)-5-(hydroxymethyl)-7-methylpyrazolo[1,5-a]pyrimidin-3-yl)acetamide level after 15 to 60 mins by LC-MS/MS analysis. The series is classed as ADME. Put shortly: as §1
The test system of series [8] is Liver microsome. Put plainly: Drug metabolism in Sprague-Dawley rat liver microsomes assessed as N,N-diethyl-2-(2-(4-(2-fluoroethoxy)phenyl)-5,7-bis(hydroxymethyl)pyrazolo[1,5-a]pyrimidin-3-yl)acetamide level after 15 to 60 mins by LC-MS/MS analysis. Type of series: ADME. Put shortly: as §1
In series [9] the test system is Liver microsome. As to the kind of experiment: Drug metabolism in human liver microsomes assessed as N,N-diethyl-2-(2-(4-(2-fluoroethoxy)phenyl)-7-(hydroxymethyl)-5-methylpyrazolo[1,5-a]pyrimidin-3-yl)acetamide level after 15 to 60 mins by LC-MS/MS analysis. The series is classed as ADME. Put shortly: as §1
The subject of series [10] is Liver microsome. As to the kind of experiment: Drug metabolism in human liver microsomes assessed as N-ethyl-2-(2-(4-(2-fluoroethoxy)phenyl)-5,7-dimethylpyrazolo[1,5-a]pyrimidin-3-yl)acetamide level after 15 to 60 mins by LC-MS/MS analysis. The series is classed as ADME. Put shortly: as §1
Series [11] has as its system Liver microsome. Put plainly: Drug metabolism in Sprague-Dawley rat liver microsomes assessed as N,N-diethyl-2-(2-(4-(2-fluoroethoxy)phenyl)-7-(hydroxymethyl)-5-methylpyrazolo[1,5-a]pyrimidin-3-yl)acetamide level after 15 to 60 mins by LC-MS/MS analysis. The series is classed as ADME. The method, boiled down:
as §1

For series [12], the system named is Liver microsome. As to the kind of experiment: Drug metabolism in Sprague-Dawley rat liver microsomes assessed as N,N-diethyl-2-(2-(4-hydroxyphenyl)-5,7-dimethylpyrazolo[1,5-a]pyrimidin-3-yl)acetamide level after 15 to 60 mins by LC-MS/MS analysis. The series is classed as ADME. Put shortly:
as §1

Series [13] in a line: Drug metabolism in baboon liver microsomes assessed as N,N-diethyl-2-(2-(4-(2-fluoroethoxy)phenyl)-7-(hydroxymethyl)-5-methylpyrazolo[1,5-a]pyrimidin-3-yl)acetamide level after 15 to 60 mins by LC-MS/MS analysis. Type of series: ADME. The note with it: papio anubis. The method, boiled down: as §1
Series [14] relates to Liver microsome. As to the kind of experiment: Drug metabolism in Sprague-Dawley rat liver microsomes assessed as N,N-diethyl-2-(2-(4-(2-fluoroethoxy)phenyl)-5-(hydroxymethyl)-7-methylpyrazolo[1,5-a]pyrimidin-3-yl)acetamide level after 15 to 60 mins by LC-MS/MS analysis. The series is classed as ADME. Put shortly: as §1

Molecules are shown by their SMILES.

Compound `CCNC(=O)Cc1c(-c2ccc(OCCF)cc2)nn2c(C)cc(C)nc12` had a Retention_time in series [1] of 16.1 min. Further, the Drug metabolism entry in the series on Liver microsome [2] was “metabolite_detected”.

As for `CCNC(=O)Cc1c(-c2ccc(OCCF)cc2)nn2c(C)cc(CO)nc12`, the Retention_time in series [1] is 13.88 min. For the same compound, the Drug metabolism entry in the series with Liver microsome [2] is reported as “metabolite_detected”.

In turn, `CCN(CC)C(=O)Cc1c(-c2ccc(OCCF)cc2)nn2c(CO)cc(CO)nc12` gave a Retention_time in [1] of 14.28 min. In addition, in the series on Liver microsome [2], the Drug metabolism entry is reported as “metabolite_detected”.

In the case of `CCNC(=O)Cc1c(-c2ccc(OCC[18F])cc2)nn2c(C)cc(C)nc12`, the Retention_time in series [3] came out at 8.583 min.

`CCN(CC)C(=O)Cc1c(-c2ccc(OCCF)cc2)nn2c(C)cc(C)nc12` [DPA-714]: the Drug metabolism is 0.82 nmol/mg/min in the series on Liver microsome [4]; “metabolite_detected” in the series with Liver microsome [5]; 0.64 nmol/mg/min in series [6]; “metabolite_detected” with Liver microsome [7]; “metabolite_detected” in the series on Liver microsome [8]; 0.57 nmol/mg/min in the series on Liver microsome [9]. Further, the Drug metabolism is 0.45 nmol/mg/min with Liver microsome [10]; “metabolite_detected” in the series on Liver microsome [11]; “metabolite_detected” with Liver microsome [12]; 0.46 nmol/mg/min in series [13]; 0.89 nmol/mg/min with Liver microsome [14].

`CCN(CC)C(=O)Cc1c(-c2ccc(OCCF)cc2)nn2c(C)c(O)c(C)nc12` gave a Retention_time in series [1] of 16.43 min. Moreover, in the series on Liver microsome [2], the Drug metabolism entry is recorded as “metabolite_detected”.
